Measurements taken from ChEMBL document CHEMBL3763060, “Synthesis and evaluation of analogs of the phenylpyridazinone NPD-001 as potent trypanosomal TbrPDEB1 phosphodiesterase inhibitors and in vitro trypanocidals” (Bioorg Med Chem, 2016).
≈ marks a conversion by molar mass, not a printed value.

How the values were obtained:
[1] = Cytotoxicity against human MRC5 cells assessed as growth inhibition; assay type: cell-based
Procedure, shortened: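 MRC-5 fibroblasts were grown at 37 °C and 5% CO₂ in Hirumi-9 medium with 10% FCS. Compounds came from 20 mM DMSO stocks, serially pre-diluted 2- or 4-fold in DMSO, then in demineralized water; final DMSO was <1%. Results were reported as −logCC₅₀ with n = 2.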

[2] = system: Trypanosoma brucei brucei; assay: Antitrypanosomal activity against suramin-sensitive Trypanosoma brucei brucei Squib427 assessed as inhibition of parasite growth; assay type: functional, organism-based
Procedure, shortened: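 Bloodstream-form trypomastigotes of Squib-427 were grown at 37 °C and 5% CO₂ in Hirumi-9 medium with 10% FCS. Compounds came from 20 mM DMSO stocks, pre-diluted 2- or 4-fold serially in DMSO, then diluted in demineralized water; final DMSO was <1%. Results were reported as −logEC₅₀ with n = 2.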

[3] = Selectivity index, ratio of CC50 for human MRC5 cells to EC50 for suramin-sensitive Trypanosoma brucei brucei Squib427; assay type: toxicity, cell-based; details: read-out: Ratio CC50/EC50
Procedure, shortened: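 The index was calculated as CC₅₀ in MRC-5 fibroblasts divided by EC₅₀ against T. b. brucei. Both came from parallel assays in Hirumi-9 medium with 10% FCS at 37 °C and 5% CO₂, each n = 2.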

[4] = molecular target: T1, Class 1 phosphodiesterase PDEB1 (Trypanosoma brucei, UniProt Q8WQX9); assay: Inhibition of recombinant Trypanosoma brucei PDEB1 using [3H]-cAMP as substrate after 15 mins by scintillation proximity assay
T1 sequence (Q8WQX9 whole entry): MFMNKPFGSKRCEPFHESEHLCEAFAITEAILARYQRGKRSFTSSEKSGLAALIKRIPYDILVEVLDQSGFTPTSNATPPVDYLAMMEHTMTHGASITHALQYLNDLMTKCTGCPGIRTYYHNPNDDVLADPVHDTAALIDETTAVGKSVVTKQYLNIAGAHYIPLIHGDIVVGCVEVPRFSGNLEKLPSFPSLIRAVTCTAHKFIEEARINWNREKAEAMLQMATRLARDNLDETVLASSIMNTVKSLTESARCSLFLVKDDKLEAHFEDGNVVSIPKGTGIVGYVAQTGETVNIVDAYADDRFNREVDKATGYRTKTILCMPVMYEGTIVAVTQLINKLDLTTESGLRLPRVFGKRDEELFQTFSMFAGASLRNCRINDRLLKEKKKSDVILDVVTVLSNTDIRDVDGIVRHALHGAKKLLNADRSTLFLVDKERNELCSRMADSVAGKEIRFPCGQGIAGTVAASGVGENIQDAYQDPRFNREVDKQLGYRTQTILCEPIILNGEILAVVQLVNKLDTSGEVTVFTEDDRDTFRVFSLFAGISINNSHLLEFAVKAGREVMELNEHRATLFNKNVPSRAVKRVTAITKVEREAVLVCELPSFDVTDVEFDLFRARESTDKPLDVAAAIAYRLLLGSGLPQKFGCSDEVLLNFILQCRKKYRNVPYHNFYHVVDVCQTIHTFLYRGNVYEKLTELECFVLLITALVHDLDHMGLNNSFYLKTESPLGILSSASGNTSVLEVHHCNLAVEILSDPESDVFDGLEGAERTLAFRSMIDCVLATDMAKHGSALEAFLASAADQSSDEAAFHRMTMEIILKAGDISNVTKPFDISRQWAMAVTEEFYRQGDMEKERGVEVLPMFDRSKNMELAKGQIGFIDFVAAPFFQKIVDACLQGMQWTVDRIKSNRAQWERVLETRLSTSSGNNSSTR
Procedure, shortened: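 Inhibition of TbrPDEB1-mediated [³H]-cAMP hydrolysis was read by scintillation proximity assay. Each analog was run in at least two independent experiments.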

[5] = molecular target: T2, 3',5'-cyclic-AMP phosphodiesterase 4B (Homo sapiens, UniProt Q07343); assay: Inhibition of full length human recombinant PDE4B1 using [3H]-cAMP as substrate by scintillation proximity assay
T2 sequence (Q07343 whole entry): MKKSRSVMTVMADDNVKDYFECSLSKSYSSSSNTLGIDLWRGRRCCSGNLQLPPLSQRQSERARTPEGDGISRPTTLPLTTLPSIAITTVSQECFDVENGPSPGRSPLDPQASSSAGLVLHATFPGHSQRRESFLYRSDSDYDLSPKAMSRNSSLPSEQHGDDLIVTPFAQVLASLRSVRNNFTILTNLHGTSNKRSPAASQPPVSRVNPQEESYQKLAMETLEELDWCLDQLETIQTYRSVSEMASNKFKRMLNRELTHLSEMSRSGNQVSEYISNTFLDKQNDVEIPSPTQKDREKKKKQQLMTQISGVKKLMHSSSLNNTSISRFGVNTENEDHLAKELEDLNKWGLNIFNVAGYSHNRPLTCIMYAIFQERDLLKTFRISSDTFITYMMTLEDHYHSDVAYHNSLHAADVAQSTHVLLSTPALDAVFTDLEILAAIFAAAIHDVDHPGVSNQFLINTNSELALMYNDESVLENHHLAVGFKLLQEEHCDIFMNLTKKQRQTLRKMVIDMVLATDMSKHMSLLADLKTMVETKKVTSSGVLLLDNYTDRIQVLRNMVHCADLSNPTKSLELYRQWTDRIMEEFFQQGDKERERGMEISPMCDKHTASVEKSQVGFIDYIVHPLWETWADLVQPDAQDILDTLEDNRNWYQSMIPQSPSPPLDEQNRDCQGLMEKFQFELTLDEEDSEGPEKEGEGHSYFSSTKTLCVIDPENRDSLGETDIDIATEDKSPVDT

[6] = Solubility of compound in 0.05 M phosphate buffer at pH 7.4; assay type: physicochemical
[7] = Selectivity ratio of IC50 for Trypanosoma brucei recombinant PDEB1 to IC50 for full length human recombinant PDE4B1
Trypanosoma brucei = assay: Antitrypanosomal activity against Trypanosoma brucei assessed as inhibition of parasite growth after 48 hrs by resazurin assay; assay type: functional, organism-based
[8] = molecular target: cGMP-dependent 3',5'-cyclic phosphodiesterase (Homo sapiens, UniProt O00408); assay: Inhibition of full length human recombinant PDE2A3 using [3H]-cAMP as substrate by scintillation proximity assay
cGMP-dependent 3',5'-cyclic phosphodiesterase, sequence (O00408 whole entry): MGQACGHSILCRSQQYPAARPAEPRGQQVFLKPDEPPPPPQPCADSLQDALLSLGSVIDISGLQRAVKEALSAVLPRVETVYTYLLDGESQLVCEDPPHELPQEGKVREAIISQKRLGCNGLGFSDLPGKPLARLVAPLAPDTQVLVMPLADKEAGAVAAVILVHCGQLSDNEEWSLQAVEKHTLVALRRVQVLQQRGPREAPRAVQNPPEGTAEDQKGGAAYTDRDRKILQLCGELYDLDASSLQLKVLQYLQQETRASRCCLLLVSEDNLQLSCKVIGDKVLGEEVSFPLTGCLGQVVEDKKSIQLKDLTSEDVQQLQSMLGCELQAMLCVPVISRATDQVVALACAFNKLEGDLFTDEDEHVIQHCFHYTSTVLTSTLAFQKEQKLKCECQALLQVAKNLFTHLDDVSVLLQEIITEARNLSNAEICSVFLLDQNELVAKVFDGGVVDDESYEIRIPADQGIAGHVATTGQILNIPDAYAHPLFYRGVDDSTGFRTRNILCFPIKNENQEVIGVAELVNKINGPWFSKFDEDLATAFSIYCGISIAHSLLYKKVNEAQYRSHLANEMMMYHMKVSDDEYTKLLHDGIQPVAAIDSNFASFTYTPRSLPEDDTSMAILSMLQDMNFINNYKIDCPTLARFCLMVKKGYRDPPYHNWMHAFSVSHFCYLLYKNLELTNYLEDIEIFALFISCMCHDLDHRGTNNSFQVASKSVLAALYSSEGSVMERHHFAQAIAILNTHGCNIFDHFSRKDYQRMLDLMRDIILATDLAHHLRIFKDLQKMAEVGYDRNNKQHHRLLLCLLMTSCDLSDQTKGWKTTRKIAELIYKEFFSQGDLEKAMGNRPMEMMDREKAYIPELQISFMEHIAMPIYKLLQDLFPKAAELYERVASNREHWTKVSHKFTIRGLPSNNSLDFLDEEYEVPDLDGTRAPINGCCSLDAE

[9] = Inhibition of full length human recombinant PDE3A1 using [3H]-cAMP as substrate by scintillation proximity assay
[10] = molecular target: T2, 3',5'-cyclic-AMP phosphodiesterase 4B; assay: Inhibition of full length human recombinant PDE4B2 using [3H]-cAMP as substrate by scintillation proximity assay
[11] = molecular target: High affinity cAMP-specific and IBMX-insensitive 3',5'-cyclic phosphodiesterase 8B (Homo sapiens, UniProt O95263); assay: Inhibition of full length human recombinant PDE8B using [3H]-cAMP as substrate by scintillation proximity assay
High affinity cAMP-specific and IBMX-insensitive 3',5'-cyclic phosphodiesterase 8B, sequence (O95263 whole entry): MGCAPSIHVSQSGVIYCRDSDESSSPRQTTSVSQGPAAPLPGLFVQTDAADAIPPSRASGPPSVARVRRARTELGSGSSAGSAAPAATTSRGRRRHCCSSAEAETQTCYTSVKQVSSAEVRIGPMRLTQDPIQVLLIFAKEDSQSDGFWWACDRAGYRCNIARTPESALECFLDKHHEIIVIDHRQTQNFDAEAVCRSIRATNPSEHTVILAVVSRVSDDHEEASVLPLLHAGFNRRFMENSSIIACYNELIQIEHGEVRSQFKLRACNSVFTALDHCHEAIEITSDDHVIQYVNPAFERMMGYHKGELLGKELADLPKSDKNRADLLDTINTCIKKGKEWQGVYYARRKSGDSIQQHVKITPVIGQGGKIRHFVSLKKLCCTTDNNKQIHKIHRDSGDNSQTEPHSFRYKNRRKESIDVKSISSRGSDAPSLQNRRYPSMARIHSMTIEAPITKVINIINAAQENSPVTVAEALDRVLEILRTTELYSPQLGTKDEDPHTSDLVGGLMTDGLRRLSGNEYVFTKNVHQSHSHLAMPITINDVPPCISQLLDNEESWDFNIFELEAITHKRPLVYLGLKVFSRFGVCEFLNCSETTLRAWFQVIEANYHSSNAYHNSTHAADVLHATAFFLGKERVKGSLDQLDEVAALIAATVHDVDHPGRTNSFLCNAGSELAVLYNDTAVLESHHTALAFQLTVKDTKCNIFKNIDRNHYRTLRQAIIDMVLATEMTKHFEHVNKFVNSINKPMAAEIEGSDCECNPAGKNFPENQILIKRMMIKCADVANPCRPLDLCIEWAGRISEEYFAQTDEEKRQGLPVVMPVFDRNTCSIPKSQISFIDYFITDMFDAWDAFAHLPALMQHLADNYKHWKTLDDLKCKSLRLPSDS

[12] = molecular target: High affinity cGMP-specific 3',5'-cyclic phosphodiesterase 9A (Homo sapiens, UniProt O76083); assay: Inhibition of full length human recombinant PDE9A3 using [3H]-cAMP as substrate by scintillation proximity assay
High affinity cGMP-specific 3',5'-cyclic phosphodiesterase 9A, sequence (O76083 whole entry): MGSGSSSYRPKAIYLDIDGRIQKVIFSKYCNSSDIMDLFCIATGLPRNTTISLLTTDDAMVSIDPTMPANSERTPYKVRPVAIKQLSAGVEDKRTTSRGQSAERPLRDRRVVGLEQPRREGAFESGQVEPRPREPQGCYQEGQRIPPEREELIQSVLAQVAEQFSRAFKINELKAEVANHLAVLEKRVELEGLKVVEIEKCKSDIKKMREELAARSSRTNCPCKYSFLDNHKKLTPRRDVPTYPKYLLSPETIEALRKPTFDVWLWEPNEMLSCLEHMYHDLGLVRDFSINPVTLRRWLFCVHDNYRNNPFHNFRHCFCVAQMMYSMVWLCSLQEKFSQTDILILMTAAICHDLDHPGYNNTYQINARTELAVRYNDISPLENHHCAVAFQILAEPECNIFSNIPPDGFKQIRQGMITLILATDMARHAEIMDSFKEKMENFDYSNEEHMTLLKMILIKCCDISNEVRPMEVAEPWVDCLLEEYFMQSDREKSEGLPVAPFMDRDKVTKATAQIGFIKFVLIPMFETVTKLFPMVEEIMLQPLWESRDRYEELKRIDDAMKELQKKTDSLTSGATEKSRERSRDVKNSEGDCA

[13] = molecular target: cAMP and cAMP-inhibited cGMP 3',5'-cyclic phosphodiesterase 10A (Homo sapiens, UniProt Q9Y233); assay: Inhibition of full length human recombinant PDE10A using [3H]-cAMP as substrate by scintillation proximity assay
cAMP and cAMP-inhibited cGMP 3',5'-cyclic phosphodiesterase 10A, sequence (Q9Y233 whole entry): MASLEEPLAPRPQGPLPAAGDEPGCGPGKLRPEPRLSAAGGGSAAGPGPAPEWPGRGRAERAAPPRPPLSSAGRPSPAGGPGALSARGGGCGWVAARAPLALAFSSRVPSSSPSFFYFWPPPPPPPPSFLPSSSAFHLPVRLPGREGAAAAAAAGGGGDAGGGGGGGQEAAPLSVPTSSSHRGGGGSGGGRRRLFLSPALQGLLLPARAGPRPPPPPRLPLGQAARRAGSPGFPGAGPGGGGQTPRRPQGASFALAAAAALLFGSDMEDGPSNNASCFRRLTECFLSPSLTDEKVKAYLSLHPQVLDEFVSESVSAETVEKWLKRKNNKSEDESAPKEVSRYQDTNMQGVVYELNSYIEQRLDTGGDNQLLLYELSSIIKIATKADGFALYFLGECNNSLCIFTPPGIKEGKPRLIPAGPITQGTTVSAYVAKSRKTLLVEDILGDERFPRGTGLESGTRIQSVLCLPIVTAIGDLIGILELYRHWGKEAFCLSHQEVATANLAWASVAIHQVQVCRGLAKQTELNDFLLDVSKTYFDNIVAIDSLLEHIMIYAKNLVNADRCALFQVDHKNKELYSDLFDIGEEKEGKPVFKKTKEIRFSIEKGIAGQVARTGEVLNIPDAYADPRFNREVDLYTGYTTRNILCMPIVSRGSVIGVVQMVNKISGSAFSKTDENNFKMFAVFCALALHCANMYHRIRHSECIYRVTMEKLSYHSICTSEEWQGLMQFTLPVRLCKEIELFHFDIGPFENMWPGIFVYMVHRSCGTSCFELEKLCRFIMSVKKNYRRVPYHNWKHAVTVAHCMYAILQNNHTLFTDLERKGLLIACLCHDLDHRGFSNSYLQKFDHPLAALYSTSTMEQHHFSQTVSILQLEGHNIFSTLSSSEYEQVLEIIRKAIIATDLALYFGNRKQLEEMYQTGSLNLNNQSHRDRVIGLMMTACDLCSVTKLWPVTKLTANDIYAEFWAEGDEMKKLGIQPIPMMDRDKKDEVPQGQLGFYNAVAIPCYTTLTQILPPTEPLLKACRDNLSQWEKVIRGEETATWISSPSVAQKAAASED

[14] = Inhibition of Trypanosoma brucei PDEB2 using [3H]-cAMP as substrate after 15 mins by scintillation proximity assay
[15] = molecular target: Dual specificity calcium/calmodulin-dependent 3',5'-cyclic nucleotide phosphodiesterase 1B (Homo sapiens, UniProt Q01064); assay: Inhibition of full length human recombinant PDE1B1 using [3H]-cAMP as substrate by scintillation proximity assay
Dual specificity calcium/calmodulin-dependent 3',5'-cyclic nucleotide phosphodiesterase 1B, sequence (Q01064 whole entry): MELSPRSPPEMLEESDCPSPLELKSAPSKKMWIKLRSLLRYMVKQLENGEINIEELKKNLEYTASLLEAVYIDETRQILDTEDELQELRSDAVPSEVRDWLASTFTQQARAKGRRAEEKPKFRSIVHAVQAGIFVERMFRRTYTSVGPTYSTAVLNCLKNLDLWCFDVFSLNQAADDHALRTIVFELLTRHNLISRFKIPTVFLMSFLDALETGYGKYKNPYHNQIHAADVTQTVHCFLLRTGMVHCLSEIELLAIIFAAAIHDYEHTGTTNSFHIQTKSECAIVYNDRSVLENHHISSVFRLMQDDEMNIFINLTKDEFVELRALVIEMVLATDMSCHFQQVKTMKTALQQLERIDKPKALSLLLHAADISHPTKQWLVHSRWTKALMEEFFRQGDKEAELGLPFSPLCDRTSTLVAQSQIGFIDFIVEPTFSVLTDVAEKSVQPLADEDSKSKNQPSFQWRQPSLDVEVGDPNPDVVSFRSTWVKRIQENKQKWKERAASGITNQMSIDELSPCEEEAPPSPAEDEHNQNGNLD

[16] = molecular target: cGMP-specific 3',5'-cyclic phosphodiesterase (Homo sapiens, UniProt O76074); assay: Inhibition of full length human recombinant PDE5A1 using [3H]-cGMP as substrate by scintillation proximity assay
Procedure, shortened: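 Radiolabelled cGMP substrate at 0.5 (final assay level). Scintillation proximity read-out of the full-length recombinant enzyme's hydrolytic activity, run in the presence of test compounds.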

[17] = molecular target: 3',5'-cyclic-AMP phosphodiesterase 4D (Homo sapiens, UniProt Q08499); assay: Inhibition of full length human recombinant PDE4D3 using [3H]-cAMP as substrate by scintillation proximity assay
[18] = molecular target: Dual 3',5'-cyclic-AMP and -GMP phosphodiesterase 11A (Homo sapiens, UniProt Q9HCR9); assay: Inhibition of full length human recombinant PDE11A4 using [3H]-cAMP as substrate by scintillation proximity assay
[19] = molecular target: High affinity 3',5'-cyclic-AMP phosphodiesterase 7A (Homo sapiens, UniProt Q13946); assay: Inhibition of full length human recombinant PDE7A1 using [3H]-cAMP as substrate by scintillation proximity assay

Row | Compound | CC50 [1] [nM] | EC50 [2] [nM] | selectivity ratio [3] | IC50 [4] [nM] | IC50 [5] [nM] | further results
1 | COc1ccc(CCOc2cc(C3=NN(C4CCCCCC4)C(=O)[C@@H]4CC=CC[C@H]34)ccc2OC)cc1 (racemic) | > 63100 | 1260 | > 50 | 63.1 | – | –
2 | COc1ccc(C2=NN(C3CCCCCC3)C(=O)[C@@H]3CC=CC[C@H]23)cc1OCCCCCc1ccccc1 (racemic) | > 63100 | 5010 | > 13 | 63.1 | – | –
3 | COc1ccc(C2=NN(C3CCCCCC3)C(=O)[C@@H]3CC=CC[C@H]23)cc1OCc1cccc(OC)c1OC (racemic) | 3980 | 1580 | 2.5 | 79.4 | – | –
4 | COc1ccc(C2=NN(C3CCCCCC3)C(=O)CC2)cc1OC | – | – | – | 10000 | – | –
5 | COc1ccc(C2=NN(C3CCCCCC3)C(=O)[C@@H]3CC=CC[C@H]23)cc1OCCCCOc1ccc(-c2nnnn2C)cc1 (racemic) | > 63100 | 501 | > 125 | 10 | 0.631 | solubility [6]: < 2 µM; Ratio IC50 [7]: 16
6 | COc1ccc(-c2nn(C3CCCCCC3)c(=O)c3ccccc23)cc1OC | – | – | – | > 10000 | – | –
7 | COCCOc1cc(C2=NN(C3CCCCCC3)C(=O)[C@@H]3CC=CC[C@H]23)ccc1OC (racemic) | 25100 | 794 | 32 | 79.4 | – | –
8 | COc1ccc(C2=NN(C3CCCCCC3)C(=O)[C@@H]3CC=CC[C@H]23)cc1OCc1ccccn1 (racemic) | – | – | – | 100 | – | –
9 | COc1ccc(C2=NN(C3CCCCCC3)C(=O)[C@@H]3CC=CC[C@H]23)cc1 (racemic) | – | – | – | 3980 | – | –
10 | COc1cc(COc2cc(C3=NN(C4CCCCCC4)C(=O)[C@@H]4CC=CC[C@H]34)ccc2OC)cc(OC)c1 (racemic) | 12600 | 1000 | 12.6 | 126 | – | –
11 | COc1ccc(C2=NN(C3CCCCCC3)C(=O)[C@@H]3CC=CC[C@H]23)cc1OCCO (racemic) | 31600 | 2000 | 16 | 100 | – | –
12 | COc1ccc(C2=NN(C3CCCCCC3)C(=O)[C@@H]3CC=CC[C@H]23)cc1OC (racemic) | – | – | – | 316 | 0.631 | Ratio IC50 [7]: 501
13 | COc1ccc(C2=NN(C3CCCCCC3)C(=O)[C@@H]3CC=CC[C@H]23)cc1OCc1ccncc1 (racemic) | 15800 | 1260 | 12.6 | 158 | – | –
14 | COc1ccc(C2=NN(C3CCCCCC3)C(=O)[C@@H]3CC=CC[C@H]23)cc1OCCCCOc1ccc(-c2nnn[nH]2)cc1 (racemic) | 6310 | 20 | – | – | 0.631 | IC50 (Trypanosoma brucei): 80 nM; IC50 [8]: 6310 nM; pIC50 [9]: 6.9; IC50 [10]: 0.501 nM; solubility [6]: 75 µM (≈ 43.9 µg/mL); IC50 [11]: 3980 nM; IC50 [12]: > 10000 nM; IC50 [13]: 501 nM; IC50 [14]: 3 nM; pIC50 [14]: 8.5; IC50 [15]: 3980 nM; IC50 [16]: 2000 nM; IC50 [17]: 0.631 nM; IC50 [18]: 2000 nM; IC50 [19]: 3160 nM
15 | COc1ccc(C2=NN(C3CCCCCC3)C(=O)[C@@H]3CC=CC[C@H]23)cc1OCCCCOc1ccc(C(=O)O)cc1 (racemic) | – | – | – | 316 | 0.316 | Ratio IC50 [7]: 1000
16 | COc1ccc(C2=NNC(=O)[C@@H]3CC=CC[C@H]23)cc1OC (racemic) | – | – | – | 12600 | – | –
17 | COc1ccc(C2=NN(C3CCCCCC3)C(=O)[C@@H]3CC=CC[C@H]23)cc1OCCc1ccc(N(C)C)cc1 (racemic) | > 63100 | 1000 | > 63 | 63.1 | – | –
18 | COc1ccc(C2=NN(C3CCCCCC3)C(=O)[C@@H]3CCCC[C@H]23)cc1OC (racemic) | – | – | – | 1580 | – | –
19 | COc1ccc(C2=NN(C3CCCCCC3)C(=O)[C@@H]3CC=CC[C@H]23)cc1OCCCCn1cnc2ncncc21 (racemic) | 39800 | 200 | 200 | 15.8 | 1.58 | Ratio IC50 [7]: 10
20 | COc1ccc(C2=NN(C(C)C)C(=O)[C@@H]3CCCC[C@H]23)cc1OC (racemic) | – | – | – | 2000 | – | –
21 | COc1ccc(C2=NN(C3CCCCCC3)C(=O)[C@@H]3CC=CC[C@H]23)cc1OCCCCOc1ccc(-c2nnn(C)n2)cc1 (racemic) | > 63100 | 251 | > 251 | 3.16 | 0.501 | solubility [6]: < 2 µM; Ratio IC50 [7]: 6
22 | COc1ccc(C2=NN(C3CCCCCC3)C(=O)[C@@H]3CC=CC[C@H]23)cc1OCCCCOc1ccc(-n2ccnc2)cc1 (racemic) | 39800 | 1000 | 40 | 12.6 | 0.2 | Ratio IC50 [7]: 63
23 | COc1cccc(C2=NN(C3CCCCCC3)C(=O)[C@@H]3CC=CC[C@H]23)c1 (racemic) | – | – | – | 100000 | – | –
